Laboratory results as given in ChEMBL document CHEMBL5046217, “Discovery of New Imidazo[2,1-b]thiazole Derivatives as Potent Pan-RAF Inhibitors with Promising In Vitro and In Vivo Anti-melanoma Activity” (J Med Chem, 2021).

What was measured:
[1] = Stability in rat plasma assessed as parent compound remaining at 10 uM measured after 30 mins by LC-MS analysis; type: ADME, cell-free; settings: read-out: Stability
How it was run: (§1)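 About 10 μM compound shaken in human or rat plasma at 37 °C for 30 and 120 min. Acetonitrile added, samples centrifuged at 4 °C, and remaining parent in the supernatant quantified by LC−MS. Procaine and diltiazem run as references.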

[2] = Volume of distribution in Sprague-Dawley rat at 5 mg/kg, iv by LC-MS/MS analysis; type: ADME, organism-based; settings: in vivo
How it was run: (§2)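 Male SD rats, 7−8 weeks, 250−300 g, three per group, dosed 5 mg/kg IV or PO. Vehicle was 5% DMSO/40% PEG400/55% water. Rats fasted 16 h before oral dosing. Samples taken every 30 min and measured by LC/MS/MS with carbamazepine as internal standard. Parameters from non-compartmental analysis of plasma concentration–time profiles.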

[3] = Oral bioavailability in Sprague-Dawley rat at 5 mg/kg by LC-MS/MS analysis; type: ADME, organism-based; settings: in vivo; how it was run: as §2
[4] = Apparent permeability across apical to basolateral side in human Caco-2 cells at 5 uM measured every 15 mins for 1 hr by LC-MS/MS analysis; type: ADME, cell-based
[5] = target: Tyrosine-protein kinase ABL1 (Homo sapiens, UniProt P00519); assay: Inhibition of ABL1 (unknown origin) incubated for 1 hr by qPCR analysis
[6] = target: Mitogen-activated protein kinase kinase kinase 20 (Homo sapiens, UniProt Q9NYL2); assay: Inhibition of ZAK (unknown origin) incubated for 1 hr by qPCR analysis
How it was run: (§3)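 Competition binding assay. Kinases were either T7-phage-tagged (grown in an E. coli BL21-derived host) or expressed in HEK-293 cells and DNA-tagged. […] Bound kinase was eluted with non-biotinylated ligand and quantified by qPCR.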

[7] = target: Mitogen-activated protein kinase 8 (Homo sapiens, UniProt P45983); assay: Inhibition of MAPK8 (unknown origin) incubated for 1 hr by qPCR analysis; how it was run: as §3
[8] = Stability in human plasma assessed as parent compound remaining at 10 uM measured after 120 mins by LC-MS analysis; type: ADME, cell-free; settings: read-out: Stability; how it was run: as §1
[9] = Clearance in Sprague-Dawley rat at 5 mg/kg, iv by LC-MS/MS analysis; type: ADME, organism-based; settings: in vivo
How it was run: (§4)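 Male SD rats (7–8 weeks, 250–300 g), three per group, were dosed at 5 mg/kg i.v. or p.o. in 5% DMSO/40% PEG400/55% water. Rats were fasted 16 h before oral dosing. Serum was sampled every 30 min and measured by LC/MS/MS with carbamazepine as internal standard. Parameters came from non-compartmental analysis.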

[10] = Stability in human plasma assessed as parent compound remaining at 10 uM measured after 30 mins by LC-MS analysis; type: ADME, cell-free; settings: read-out: Stability; how it was run: as §1
[11] = target: Serine/threonine-protein kinase B-raf (Homo sapiens, UniProt P15056, V600E); assay: Inhibition of human BRAF V600E mutant using myelin basic protein as substrate in presence of [gamma-33P]ATP incubated for 40 mins by scintillation counting method
How it was run: (§5)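 Radiometric kinase assay run at Reaction Biology. Kinase (5−10 mU) in 25 mM Tris pH 7.5, 0.02 mM EGTA, 10 mM magnesium acetate with 0.66 mg/mL myelin basic protein and [γ-33P]ATP at 1 μM ATP. Reaction started with Mg-ATP and run 40 min at room temperature, then stopped with 3% phosphoric acid. Spotted on P30 filtermat, washed, scintillation counted.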

[12] = Cmax in Sprague-Dawley rat at 5 mg/kg, po by LC-MS/MS analysis; type: ADME, organism-based; set-up: route oral, dose 5 mg/kg; settings: in vivo; how it was run: as §4
[13] = Apparent permeability across basolateral to apical side in human Caco-2 cells at 5 uM measured every 15 mins for 1 hr by LC-MS/MS analysis; type: ADME, cell-based
[14] = target: Serine/threonine-protein kinase/endoribonuclease IRE1 (Homo sapiens, UniProt O75460); assay: Inhibition of ERN1 (unknown origin) incubated for 1 hr by qPCR analysis; how it was run: as §3
[15] = Acute toxicity in Hsd:athymic nude-Foxn1nu mouse at 50 to 250 mg/kg; type: organism-based; settings: in vivo, dose 50-250 mg/kg
How it was run: (§6)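 Male Hsd:Athymic Nude-Foxn1nu mice received the compound by injection at five single doses (50, 100, 250, 500 and 1000 mg/kg), with seven animals per dose group.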

[16] = Tmax in Sprague-Dawley rat at 5 mg/kg, po by LC-MS/MS analysis; type: ADME, organism-based; settings: in vivo; how it was run: as §2
[17] = target: Fibroblast growth factor receptor 1 (Homo sapiens, UniProt P11362); assay: Inhibition of FGFR1 (unknown origin) incubated for 1 hr by qPCR analysis
[18] = target: RAF proto-oncogene serine/threonine-protein kinase (Homo sapiens, UniProt P04049); assay: Inhibition of human wild type CRAF using myelin basic protein as substrate in presence of [gamma-33P]ATP incubated for 40 mins by scintillation counting method
[19] = Stability in rat plasma assessed as parent compound remaining at 10 uM measured after 120 mins by LC-MS analysis; type: ADME, cell-free; settings: read-out: Stability; how it was run: as §1
[20] = target: Homeodomain-interacting protein kinase 1 (Homo sapiens, UniProt Q86Z02); assay: Inhibition of HIPK1 (unknown origin) incubated for 1 hr by qPCR analysis; how it was run: as §3
[21] = Half life in Sprague-Dawley rat at 5 mg/kg, iv by LC-MS/MS analysis; type: ADME, organism-based; settings: in vivo; how it was run: as §4
[22] = target: Mitogen-activated protein kinase 11 (Homo sapiens, UniProt Q15759); assay: Inhibition of MAPK11 (unknown origin) incubated for 1 hr by qPCR analysis; how it was run: as §3
[23] = Half life in Sprague-Dawley rat at 5 mg/kg, po by LC-MS/MS analysis; type: ADME, organism-based; settings: in vivo; how it was run: as §4
[24] = target: Serine/threonine-protein kinase B-raf (Homo sapiens, UniProt P15056); assay: Inhibition of human wild type BRAF using myelin basic protein as substrate in presence of [gamma-33P]ATP incubated for 40 mins by scintillation counting method; how it was run: as §5
[25] = target: Mitogen-activated protein kinase 14 (Homo sapiens, UniProt Q16539); assay: Inhibition of MAPK14 (unknown origin) incubated for 1 hr by qPCR analysis; how it was run: as §3
[26] = target: T1, Receptor-type tyrosine-protein kinase FLT3 (Homo sapiens, UniProt P36888); assay: Inhibition of FLT3 (unknown origin) incubated for 1 hr by qPCR analysis; how it was run: as §3
T1 sequence (P36888 whole entry): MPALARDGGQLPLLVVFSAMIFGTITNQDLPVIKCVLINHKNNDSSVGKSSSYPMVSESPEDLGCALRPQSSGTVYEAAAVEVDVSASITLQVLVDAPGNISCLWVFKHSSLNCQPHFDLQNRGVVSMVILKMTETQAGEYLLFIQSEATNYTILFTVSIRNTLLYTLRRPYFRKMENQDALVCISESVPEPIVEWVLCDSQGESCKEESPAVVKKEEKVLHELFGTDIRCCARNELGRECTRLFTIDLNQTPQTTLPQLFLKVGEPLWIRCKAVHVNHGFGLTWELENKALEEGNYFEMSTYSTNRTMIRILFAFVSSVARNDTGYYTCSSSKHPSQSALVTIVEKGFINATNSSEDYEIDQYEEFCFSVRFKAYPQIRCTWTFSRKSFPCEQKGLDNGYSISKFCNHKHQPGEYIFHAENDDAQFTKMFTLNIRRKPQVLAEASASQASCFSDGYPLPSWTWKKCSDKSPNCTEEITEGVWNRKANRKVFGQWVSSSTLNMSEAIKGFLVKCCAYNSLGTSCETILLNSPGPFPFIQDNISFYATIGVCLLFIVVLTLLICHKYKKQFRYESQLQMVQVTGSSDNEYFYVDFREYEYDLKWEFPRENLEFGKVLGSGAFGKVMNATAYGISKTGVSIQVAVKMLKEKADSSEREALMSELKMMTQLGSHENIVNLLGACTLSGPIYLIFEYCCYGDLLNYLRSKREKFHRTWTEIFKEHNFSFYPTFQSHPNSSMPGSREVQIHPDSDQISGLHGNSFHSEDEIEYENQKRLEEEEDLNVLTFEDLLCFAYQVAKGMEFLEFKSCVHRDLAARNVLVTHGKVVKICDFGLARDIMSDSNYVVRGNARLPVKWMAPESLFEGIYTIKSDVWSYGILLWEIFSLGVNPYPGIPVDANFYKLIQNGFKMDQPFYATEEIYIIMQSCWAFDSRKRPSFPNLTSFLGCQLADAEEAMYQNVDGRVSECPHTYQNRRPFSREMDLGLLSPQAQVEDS

[27] = Acute toxicity in Hsd:athymic nude-Foxn1nu mouse assessed as animal mortality at 500 to 1000 mg/kg; type: organism-based; settings: in vivo, dose 500-1000 mg/kg; how it was run: as §6

Sequence of Serine/threonine-protein kinase B-raf (Homo sapiens, UniProt P15056, V600E) (P15056 2-766 V600E limits assumed): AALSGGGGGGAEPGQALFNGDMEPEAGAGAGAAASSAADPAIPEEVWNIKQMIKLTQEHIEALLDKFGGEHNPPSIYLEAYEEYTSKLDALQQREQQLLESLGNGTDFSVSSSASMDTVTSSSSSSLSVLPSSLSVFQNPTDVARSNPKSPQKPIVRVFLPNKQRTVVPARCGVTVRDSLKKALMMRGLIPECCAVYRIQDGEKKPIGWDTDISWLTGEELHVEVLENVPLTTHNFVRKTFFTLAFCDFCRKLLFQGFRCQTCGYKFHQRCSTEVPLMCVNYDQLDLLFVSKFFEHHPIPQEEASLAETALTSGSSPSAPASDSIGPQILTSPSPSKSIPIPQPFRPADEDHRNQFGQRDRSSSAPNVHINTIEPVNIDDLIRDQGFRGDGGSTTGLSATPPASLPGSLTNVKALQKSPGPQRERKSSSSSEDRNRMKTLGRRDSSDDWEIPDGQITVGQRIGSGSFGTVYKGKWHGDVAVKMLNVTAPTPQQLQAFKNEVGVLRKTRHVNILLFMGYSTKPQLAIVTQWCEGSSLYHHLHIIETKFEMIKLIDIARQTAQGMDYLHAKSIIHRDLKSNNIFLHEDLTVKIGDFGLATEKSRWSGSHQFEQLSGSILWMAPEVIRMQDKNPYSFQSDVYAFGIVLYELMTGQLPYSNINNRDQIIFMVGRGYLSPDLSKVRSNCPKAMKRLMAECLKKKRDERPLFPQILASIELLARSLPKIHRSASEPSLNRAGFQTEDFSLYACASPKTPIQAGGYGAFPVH
Sequence of Mitogen-activated protein kinase 11 (Q15759 whole entry): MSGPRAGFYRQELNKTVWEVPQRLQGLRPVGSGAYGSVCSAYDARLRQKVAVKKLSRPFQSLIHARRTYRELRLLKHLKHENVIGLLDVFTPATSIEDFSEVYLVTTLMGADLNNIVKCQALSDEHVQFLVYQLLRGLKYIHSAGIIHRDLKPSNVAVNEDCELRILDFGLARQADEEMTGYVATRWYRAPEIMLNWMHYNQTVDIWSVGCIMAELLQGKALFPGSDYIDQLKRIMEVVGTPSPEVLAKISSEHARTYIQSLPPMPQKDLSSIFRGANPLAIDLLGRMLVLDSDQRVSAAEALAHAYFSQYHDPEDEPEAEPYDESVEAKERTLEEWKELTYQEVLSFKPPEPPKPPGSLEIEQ
Sequence of Fibroblast growth factor receptor 1 (P11362 whole entry): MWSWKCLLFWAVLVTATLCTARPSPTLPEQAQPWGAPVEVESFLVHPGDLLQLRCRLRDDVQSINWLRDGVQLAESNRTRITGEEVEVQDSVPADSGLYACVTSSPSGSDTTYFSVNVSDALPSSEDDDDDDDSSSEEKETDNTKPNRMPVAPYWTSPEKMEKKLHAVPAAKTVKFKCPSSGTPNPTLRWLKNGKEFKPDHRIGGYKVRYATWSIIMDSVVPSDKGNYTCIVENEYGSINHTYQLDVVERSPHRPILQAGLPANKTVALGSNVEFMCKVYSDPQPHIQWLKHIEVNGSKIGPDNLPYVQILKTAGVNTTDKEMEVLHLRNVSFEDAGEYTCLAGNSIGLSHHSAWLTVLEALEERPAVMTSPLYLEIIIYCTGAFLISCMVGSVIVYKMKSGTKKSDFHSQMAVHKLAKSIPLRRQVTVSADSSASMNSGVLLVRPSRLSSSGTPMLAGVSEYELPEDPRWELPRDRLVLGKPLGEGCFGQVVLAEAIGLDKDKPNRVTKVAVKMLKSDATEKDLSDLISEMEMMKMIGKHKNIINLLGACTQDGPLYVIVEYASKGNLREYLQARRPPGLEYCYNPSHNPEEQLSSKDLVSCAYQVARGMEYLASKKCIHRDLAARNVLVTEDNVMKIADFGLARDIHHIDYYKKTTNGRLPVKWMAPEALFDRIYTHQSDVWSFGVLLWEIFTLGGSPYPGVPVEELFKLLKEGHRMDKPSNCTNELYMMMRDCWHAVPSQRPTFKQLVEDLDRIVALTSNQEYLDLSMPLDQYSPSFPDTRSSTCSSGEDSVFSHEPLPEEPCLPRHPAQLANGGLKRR
Sequence of Serine/threonine-protein kinase/endoribonuclease IRE1 (O75460 whole entry): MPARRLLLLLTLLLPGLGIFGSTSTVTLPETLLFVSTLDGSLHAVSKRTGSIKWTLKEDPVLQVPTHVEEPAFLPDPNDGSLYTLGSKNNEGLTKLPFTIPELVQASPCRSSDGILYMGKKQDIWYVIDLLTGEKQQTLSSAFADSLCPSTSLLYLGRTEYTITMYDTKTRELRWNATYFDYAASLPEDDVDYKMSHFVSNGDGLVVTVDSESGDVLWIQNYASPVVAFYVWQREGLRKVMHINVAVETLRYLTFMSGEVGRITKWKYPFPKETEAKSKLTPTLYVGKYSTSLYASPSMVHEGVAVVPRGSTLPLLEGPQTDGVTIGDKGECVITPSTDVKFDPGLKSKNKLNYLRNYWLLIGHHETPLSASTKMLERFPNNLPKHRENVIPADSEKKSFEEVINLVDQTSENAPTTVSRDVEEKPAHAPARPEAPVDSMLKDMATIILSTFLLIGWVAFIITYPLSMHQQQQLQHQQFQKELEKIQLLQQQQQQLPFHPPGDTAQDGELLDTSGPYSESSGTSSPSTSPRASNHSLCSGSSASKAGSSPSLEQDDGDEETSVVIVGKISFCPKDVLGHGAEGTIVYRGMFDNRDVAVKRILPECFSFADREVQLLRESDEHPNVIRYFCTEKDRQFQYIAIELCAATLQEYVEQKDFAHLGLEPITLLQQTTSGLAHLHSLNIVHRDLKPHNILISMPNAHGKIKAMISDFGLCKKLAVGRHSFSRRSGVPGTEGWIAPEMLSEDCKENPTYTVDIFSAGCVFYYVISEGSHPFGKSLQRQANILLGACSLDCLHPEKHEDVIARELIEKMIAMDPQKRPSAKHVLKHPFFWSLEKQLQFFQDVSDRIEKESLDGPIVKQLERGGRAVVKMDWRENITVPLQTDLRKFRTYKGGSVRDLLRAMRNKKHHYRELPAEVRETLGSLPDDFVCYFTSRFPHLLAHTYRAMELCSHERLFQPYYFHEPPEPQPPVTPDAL
Sequence of Serine/threonine-protein kinase B-raf (Homo sapiens, UniProt P15056) (P15056 whole entry): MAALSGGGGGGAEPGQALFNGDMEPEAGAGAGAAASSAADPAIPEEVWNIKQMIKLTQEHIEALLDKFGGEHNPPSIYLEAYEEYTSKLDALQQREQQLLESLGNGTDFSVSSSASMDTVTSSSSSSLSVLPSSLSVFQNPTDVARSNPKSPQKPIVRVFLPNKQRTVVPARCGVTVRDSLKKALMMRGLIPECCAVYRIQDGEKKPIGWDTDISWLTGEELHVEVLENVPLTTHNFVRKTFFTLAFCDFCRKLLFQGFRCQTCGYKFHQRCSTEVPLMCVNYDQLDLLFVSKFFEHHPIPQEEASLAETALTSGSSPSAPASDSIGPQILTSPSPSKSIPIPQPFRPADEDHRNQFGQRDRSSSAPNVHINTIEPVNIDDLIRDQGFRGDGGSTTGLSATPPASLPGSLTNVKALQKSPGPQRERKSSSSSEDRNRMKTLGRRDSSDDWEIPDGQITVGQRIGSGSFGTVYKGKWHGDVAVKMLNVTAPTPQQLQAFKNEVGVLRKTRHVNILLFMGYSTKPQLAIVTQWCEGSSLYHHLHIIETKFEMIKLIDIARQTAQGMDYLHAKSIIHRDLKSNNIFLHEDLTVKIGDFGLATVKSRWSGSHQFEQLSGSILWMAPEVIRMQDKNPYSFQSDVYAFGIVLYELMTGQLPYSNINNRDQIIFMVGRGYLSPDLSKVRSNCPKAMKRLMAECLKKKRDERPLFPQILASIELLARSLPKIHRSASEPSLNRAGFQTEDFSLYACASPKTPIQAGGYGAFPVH
Sequence of Tyrosine-protein kinase ABL1 (P00519 whole entry): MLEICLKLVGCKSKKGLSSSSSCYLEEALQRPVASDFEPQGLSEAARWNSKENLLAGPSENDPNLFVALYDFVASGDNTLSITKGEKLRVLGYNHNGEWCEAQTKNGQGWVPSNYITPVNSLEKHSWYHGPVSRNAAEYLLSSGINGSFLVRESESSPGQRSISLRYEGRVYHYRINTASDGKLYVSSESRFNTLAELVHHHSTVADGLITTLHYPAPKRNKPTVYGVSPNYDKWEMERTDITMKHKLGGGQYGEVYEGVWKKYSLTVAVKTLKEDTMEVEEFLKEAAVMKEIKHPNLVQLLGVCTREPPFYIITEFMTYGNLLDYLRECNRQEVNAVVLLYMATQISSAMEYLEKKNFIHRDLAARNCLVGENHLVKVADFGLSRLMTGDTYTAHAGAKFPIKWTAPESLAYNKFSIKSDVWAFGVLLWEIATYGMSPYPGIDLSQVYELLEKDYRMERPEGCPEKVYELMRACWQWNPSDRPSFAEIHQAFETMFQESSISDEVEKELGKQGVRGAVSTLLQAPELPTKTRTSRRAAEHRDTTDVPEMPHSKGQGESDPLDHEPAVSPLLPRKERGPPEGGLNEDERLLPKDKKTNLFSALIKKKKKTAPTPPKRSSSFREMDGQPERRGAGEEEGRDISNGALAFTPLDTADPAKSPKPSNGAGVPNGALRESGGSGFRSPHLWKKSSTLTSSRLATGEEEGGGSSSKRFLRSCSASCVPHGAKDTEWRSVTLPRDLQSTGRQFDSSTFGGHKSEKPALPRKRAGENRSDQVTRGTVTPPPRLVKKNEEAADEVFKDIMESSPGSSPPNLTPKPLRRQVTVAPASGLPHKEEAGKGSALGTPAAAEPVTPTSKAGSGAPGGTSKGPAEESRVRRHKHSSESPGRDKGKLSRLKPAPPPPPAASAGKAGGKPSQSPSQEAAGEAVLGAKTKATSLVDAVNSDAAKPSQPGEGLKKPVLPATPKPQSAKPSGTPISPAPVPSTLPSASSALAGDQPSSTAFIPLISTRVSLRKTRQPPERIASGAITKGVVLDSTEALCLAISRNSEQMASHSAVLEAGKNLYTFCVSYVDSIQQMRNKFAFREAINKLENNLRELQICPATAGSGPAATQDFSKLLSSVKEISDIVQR

CN1CCN(CCNc2nccc(-c3c(-c4cccc(O)c4)nc4sccn34)n2)S1(=O)=O
remaining at 0.5 h, 10 µM [1]: 90.6%
Vd [2]: 0.578 L/kg
bioavailability [3]: 6.59%
Papp A→B at 1 h, 5 µM [4]: 14.2 ×10⁻⁶ cm/s
IC50 [5]: 12400 nM
IC50 [6]: 9010 nM
IC50 [7]: 910 nM
remaining at 2 h, 10 µM [8]: 95.4%
clearance [9]: 2.07 mL/min/kg
remaining at 0.5 h, 10 µM [10]: 97.2%
IC50 [11]: 0.07 nM
Cmax [12]: 96.9 ng/mL
Papp B→A at 1 h, 5 µM [13]: 21.8 ×10⁻⁶ cm/s
IC50 [14]: 11300 nM
Activity [15]: Non-Toxic
Tmax [16]: 2.08 h
IC50 [17]: 13500 nM
IC50 [18]: 1.12 nM
remaining at 2 h, 10 µM [19]: 76.6%
IC50 [20]: 3780 nM
half-life [21]: 1.72 h
IC50 [22]: 820 nM
half-life [23]: 3.35 h
IC50 [24]: 2 nM
IC50 [25]: 1020 nM
IC50 [26]: 1510 nM
Activity [27]: Toxic
